Measured values published in ChEMBL document CHEMBL4325891 (Eur J Med Chem, 2019).
Calls of active or inactive are those of the source. The calls are words filed in the database; no cut-off is given here. Where a SMILES comes first, the peptide text is derived from it. The star is where a group is joined. Doxorubicin(Traut) = COc1cccc2c1C(=O)c1c(O)c3c(c(O)c1C2=O)C[C@@](O)(C(=O)CO)C[C@@H]3O[C@H]1C[C@H](NC(=N)CCCS*)[C@H](O)[C@H](C)O1; βAla = NCCC(=O)O

Key:
HT-1080 [1] = assay: Inhibition of cell proliferation in human HT1080 cells at 5 uM after 24 hrs by MTT or MTS assay relative to control; assay type: functional; conditions: for inhibition at 5 µM: HT-1080, 24 h
How it was run: (§1)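 Seeding was 5000 cells/well for HEK-293, SKOV-3 and HT-1080, and 50,000 for CCRF-CEM, 24 h before dosing. CCRF-CEM was grown in RPMI and the others in EMEM with 10% FBS. Compounds were given at 5 μM for 24 or 72 h at 37 °C, with water/0.025% DMSO as negative control. Adherent lines received fresh medium before adding MTT (595 nm) or MTS (490 nm). Background-corrected OD is expressed as percent of control; triplicate runs.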

SK-OV-3 [2] = assay: Inhibition of cell proliferation in human SKOV3 cells at 5 uM after 72 hrs by MTT or MTS assay relative to control; assay type: functional; conditions: SK-OV-3, 72 h
[3] = Drug uptake in HEK293 cells at 50 uM after 3 hrs by flow cytometry; assay type: ADME, cell-based; conditions: human, hek293, 3 h
[4] = Inhibition of cell proliferation in HEK293 cells at 5 uM after 72 hrs by MTT or MTS assay relative to control; assay type: cell-based; conditions: human; how it was run: as §1
[5] = Drug uptake in human SKOV3 cells nucleus at 5 uM after 1 to 24 hrs by DAPI staining based fluorescence microscopic method; assay type: ADME, subcellular; conditions: sk-ov-3, 5 µM
How it was run: (§2)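 1×10^4 cells per chamber were allowed to attach and then cultured overnight. Compounds were added at 5 μM final in fresh medium for 1 h or 24 h, with untreated cells as control. Cells were then washed with DPBS and fixed in 4% paraformaldehyde for 30 min.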

[6] = Drug uptake in human MDA-MB-468 cells nucleus at 5 uM after 1 to 24 hrs by DAPI staining based fluorescence microscopic method; assay type: ADME, subcellular; conditions: mda-mb-468, 5 µM; how it was run: as §2
CCRF-CEM [7] = assay: Inhibition of cell proliferation in human CCRF-CEM cells at 5 uM after 24 hrs by MTT or MTS assay relative to control; assay type: functional; how it was run: as §1
[8] = Drug uptake in human HT1080 cells nucleus at 5 uM after 1 to 24 hrs by DAPI staining based fluorescence microscopic method; assay type: ADME, subcellular; conditions: ht-1080, 5 µM; how it was run: as §2
SK-OV-3 [9] = assay: Inhibition of cell proliferation in human SKOV3 cells at 5 uM after 24 hrs by MTT or MTS assay relative to control; assay type: functional; conditions: SK-OV-3, 24 h
[10] = Drug uptake in human CCRF-CEM cells at 50 uM after 3 hrs by flow cytometry; assay type: ADME, cell-based
HT-1080 [11] = assay: Inhibition of cell proliferation in human HT1080 cells at 5 uM after 72 hrs by MTT or MTS assay relative to control; assay type: functional; conditions: for inhibition at 5 µM: HT-1080, 72 h
[12] = Drug uptake in human HT1080 cells at 50 uM after 3 hrs by flow cytometry; assay type: ADME, cell-based; conditions: ht-1080, 3 h
[13] = Inhibition of cell proliferation in HEK293 cells at 5 uM after 24 hrs by MTT or MTS assay relative to control; assay type: cell-based; conditions: human
CCRF-CEM [14] = assay: Inhibition of cell proliferation in human CCRF-CEM cells at 5 uM after 72 hrs by MTT or MTS assay relative to control; assay type: functional; how it was run: as §1
[15] = Drug uptake in human MCF7 cells nucleus at 5 uM after 1 to 24 hrs by DAPI staining based fluorescence microscopic method; assay type: ADME, subcellular; conditions: mcf7, 5 µM; how it was run: as §2
[16] = Cytotoxicity against mouse C2C12 cells assessed as cell viability at 5 uM after 72 hrs by MTT assay relative to control; assay type: cell-based; conditions: read-out: Activity
How it was run: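 C2C12 mouse myoblasts grown in DMEM with 10% FBS, seeded at 10,000 cells/well 24 h before dosing. Compound exposure for 72 h at 37 °C, then MTT read-out. Viability expressed relative to untreated control, set at 100%. Run in triplicate.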

C2C12 [17] = assay: Induction of ROS generation in mouse C2C12 cells at 0.5 uM after 72 hrs by H2DCFDA staining based flow cytometry relative to control; assay type: cell-based; conditions: c2c12, 72 h
C2C12 [18] = assay: Induction of FeCl2-mediated ROS generation in mouse C2C12 cells at 0.5 uM after 72 hrs by H2DCFDA staining based flow cytometry relative to control; assay type: cell-based; conditions: c2c12, 72 h
How it was run: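 C2C12 cells were seeded in DMEM with 10% FBS and cultured 24 h. They were then incubated 72 h in serum-free DMEM with 10 μM Fe²⁺ (FeCl₂), with or without compound at 0.5 μM. Cells were harvested and stained with 10 μM H₂DCFDA in HBSS for 30 min at 37 °C before flow cytometry. The mean signal of 5000 cells is expressed as fold of control; experiments were done twice.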

[19] = Drug uptake in human SKOV3 cells at 50 uM after 3 hrs by flow cytometry; assay type: ADME, cell-based; conditions: sk-ov-3, 3 h
[20] = Drug uptake in human HT1080 cells at 5 uM after 3 hrs by flow cytometry; assay type: ADME, cell-based; conditions: ht-1080, 3 h
How it was run: (§3)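 Adherent cells were plated at 5×10^4 per well in serum-free medium and left overnight, then exposed to 5 μM compound for 3 h at 37 °C, with untreated cells as control. Cells were washed with DPBS, trypsinised for 5 min and washed twice. Flow cytometry read the Texas Red channel, giving the mean fluorescence of 10,000 cells, in triplicate.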

[21] = Drug uptake in human SKOV3 cells at 5 uM after 3 hrs by flow cytometry; assay type: ADME, cell-based; conditions: sk-ov-3, 3 h; how it was run: as §3

Row | Compound | inhibition at 5 µM (HT-1080 [1]) [%] | inhibition at 5 µM (SK-OV-3 [2]) [%] | inhibition at 72 h, 5 µM [4] [%] | Drug uptake [5] | Drug uptake [6] | inhibition at 5 µM (CCRF-CEM [7]) [%] | Drug uptake [8] | inhibition at 5 µM (SK-OV-3 [9]) [%] | inhibition at 5 µM (HT-1080 [11]) [%] | Drug uptake [12] | inhibition at 24 h, 5 µM [13] [%] | inhibition at 5 µM (CCRF-CEM [14]) [%] | Drug uptake [15] | viability at 72 h, 5 µM [16] [%] | fold change (FC) (C2C12 [17]) | further results
1 | COc1cccc2c1C(=O)c1c(O)c3c(c(O)c1C2=O)C[C@@](O)(C(=O)CO)C[C@@H]3O[C@H]1C[C@H](NC(=N)CCCSSc2ccccn2)[C@H](O)[C@H](C)O1 | 80 | 39 | 60 | Active | Active | 46 | Active | 72 | 68 | Active | 66 | 73 | Active | – | – | Drug uptake [3]: Active; Drug uptake [10]: Active
2 | COc1cccc2c1C(=O)c1c(O)c3c(c(O)c1C2=O)C[C@@](O)(C(=O)CO)C[C@@H]3O[C@H]1C[C@H](NC(=N)CCCS)[C@H](O)[C@H](C)O1 | 62 | 42 | 64 | Active | Active | 48 | Active | – | 68 | – | 61 | 73 | Active | – | – | –
3 | COc1cccc2c1C(=O)c1c(O)c3c(c(O)c1C2=O)C[C@@](O)(C(=O)CO)C[C@@H]3O[C@H]1C[C@H](NC(=N)CCCSSC[C@@H]2NC(=O)[C@H](CCCNC(=N)N)NC(=O)[C@H](Cc3c[nH]c4ccccc34)NC(=O)[C@H](CCCNC(=N)N)NC(=O)[C@H](Cc3c[nH]c4ccccc34)NC(=O)[C@H](CCCCNC(=O)CCN)NC(=O)[C@H](Cc3c[nH]c4ccccc34)NC(=O)[C@H](CCCNC(=N)N)NC(=O)[C@H](Cc3c[nH]c4ccccc34)NC(=O)[C@H](CCCNC(=N)N)NC2=O)[C@H](O)[C@H](C)O1 (cyclo(C(Doxorubicin(Traut))RWRWK(βAla)WRWR)) | – | – | – | Active | Active | – | Active | – | – | Active | – | – | Active | 71 | 1.05 | Activity (C2C12 [18]): Non-Toxic; Drug uptake [19]: Active
4 | N=C(N)NCCC[C@@H]1NC(=O)[C@H](CS)NC(=O)[C@H](CCCNC(=N)N)NC(=O)[C@H](Cc2c[nH]c3ccccc23)NC(=O)[C@H](CCCNC(=N)N)NC(=O)[C@H](Cc2c[nH]c3ccccc23)NC(=O)[C@H](CCCCNC(=O)CCN)NC(=O)[C@H](Cc2c[nH]c3ccccc23)NC(=O)[C@H](CCCNC(=N)N)NC(=O)[C@H](Cc2c[nH]c3ccccc23)NC1=O (cyclo(CRWRWK(βAla)WRWR)) | – | – | – | – | – | – | – | – | – | – | – | – | – | – | – | inhibition (HT-1080 [1]): inactive; inhibition (CCRF-CEM [7]): inactive; inhibition (CCRF-CEM [14]): inactive
5 | COc1cccc2c1C(=O)c1c(O)c3c(c(O)c1C2=O)C[C@@](O)(C(=O)CO)C[C@@H]3O[C@H]1C[C@H](N)[C@H](O)[C@H](C)O1 [DOXORUBICIN] | 66 | 51 | – | Active | Active | 45 | Active | 66 to 76 | – | – | 57 | 69 | Active | 28.6 | 1.09 | Drug uptake [20]: Active; fold change (FC) (C2C12 [18]): 3.48; inhibition (HT-1080 [11]): inactive; Drug uptake [21]: Active
